Results: publication PMC9128166 (Cancer Science, 2022)
Several values for one entry are separate records, joined by “and”; a condition that tells them apart may be missing. Equal values may be shown once. Entries after “also recorded” stand apart in the source; their conditions may differ. Read-outs that look alike come from different tables or passages of the source.

Experiments:
[1] = Plasma pharmacokinetics of parsaclisib, cycle 1 day 15; format: in vivo, Japanese patients; settings: for Vd/F: Vz/F
[2] = Urine pharmacokinetics of parsaclisib, cycle 1 day 15; format: in vivo, Japanese patients
[3] = format: in vivo, Japanese patients
[4] = Dose-limiting toxicity / MTD, 3 + 3 dose escalation and expansion; format: in vivo, Japanese patients
Method in brief: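 Oral test compound in Japanese patients: once daily for 8 weeks, then the same dose weekly; starting dose 10 mg QD. Patients were hospitalised for the 28-day DLT period. DLTs were graded by NCI CTCAE v4.03. MTD was one level below the dose with DLT in ≥2 of 6 patients, with 3 added patients to confirm.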

[5] = Parsaclisib exposure and patient disposition; format: in vivo, Japanese patients
Method in brief: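 Safety population: all enrolled patients given ≥1 dose. Regimen was 10 or 20 mg QD for 8 weeks, then QW, until progression, death, unacceptable toxicity or consent withdrawal. AEs were graded by NCI CTCAE v4.03. Treatment duration (d) = last dose − first dose + 1. QW-period duration (wk) = ceiling[(last dose − first QW dose + 1)/7]. Interruptions and reductions were tallied by dosing period.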

[6] = tested on: relapsed or refractory follicular lymphoma; experiment: Investigator-assessed response; format: in vivo, Japanese patients
Method in brief: (§1)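 Investigator-assessed response by Lugano criteria in the full analysis set (all treated patients). Patients received 10 or 20 mg QD orally for 8 weeks, then the same dose QW. CT, FDG-PET or PET-CT was chosen by subtype, using the same technique as at screening. Scans ran every 8 weeks through week 24, every 12 weeks through week 96, then every 24 weeks until progression.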

[7] = tested on: relapsed or refractory diffuse large B‐cell lymphoma; experiment: Investigator-assessed response; format: in vivo, Japanese patients
Method in brief: as §1

[8] = tested on: relapsed or refractory marginal zone lymphoma; experiment: Investigator-assessed response; format: in vivo, Japanese patients
Method in brief: as §1

[9] = tested on: plasma proteins associated with PI3Kδ inhibition; experiment: Plasma proteomic pharmacodynamic biomarkers; format: in vivo, Japanese patients
[10] = tested on: phospho‐AKT; settings: read-out: calculated in vitro IC90 for phospho‐AKT inhibition; measure of PI3K pathway pharmacodynamic activity; ref not given; cited from earlier work
[11] = cited from earlier work
[12] = 10 mg QD, cycle 1 day 15, n 3, mean ± SD
[13] = 20 mg QD, cycle 1 day 15, n 11, mean ± SD
[14] = Any postbaseline abnormality, N = 17
[15] = Worst grade postbaseline Grade 3, N = 17
[16] = Worst grade postbaseline Grade 4, N = 17
[17] = among 16 patients with grade 0 at baseline
[18] = two responders with MZL, individual values
[19] = previous studies, patients with NHL

## CCOc1c([C@H](C)n2nc(C)c3c(N)ncnc32)cc(Cl)c(F)c1[C@@H]1CNC(=O)C1 [parsaclisib]
[1]; [12]
  Accumulation ratio: 1.4 ± 0.2 (1.4, 17.1)
  CLss/F: 1.8 ± 0.6 (1.75, 30.9) L/h
  Cmin: 227 ± 83.2 nM and 227 ± 83.2 (215, 36.6) nM
[1]; 10 mg QD, cycle 1 day 15, n 3, median (range)
  Tmax: 1.0 (0.5–2.0) h
[1]; [13]
  Accumulation ratio: 1.2 ± 0.1 (1.2, 11.3)
  CLss/F: 2.3 ± 0.75 (2.2, 32.9) L/h
  Cmin: 303 ± 155 nM and 303 ± 155 (271, 51.0) nM
[1]; Total (10 and 20 mg QD), cycle 1 day 15, n 14, mean ± SD
  CLss/F: 2.2 ± 0.7 L/h and 2.2 ± 0.7 (2.1, 32.8) L/h
[1]; human, plasma, oral, 10 mg
  AUC: 12.5 µM·h
  Cmax: 1440 ± 502 nM
[1]; human, plasma, oral, 10 mg, Tmax, 10 mg QD, cycle 1 day 15, n 3, median (range)
  Tmax: 0.97 h
[1]; human, plasma, oral, 10 mg, 10 mg QD, cycle 1 day 15, n 3, mean ± SD
  Vd/F: 31.3 ± 9.8 L
[1]; human, plasma, oral, 10 mg, t½, 10 mg QD, cycle 1 day 15, n 3, mean ± SD
  half-life: 12.6 ± 4.6 h
[1]; human, plasma, oral, 20 mg
  AUC: 20.5 µM·h
  Cmax: 2630 ± 530 nM
[1]; human, plasma, oral, 20 mg, Tmax, 20 mg QD, cycle 1 day 15, n 11, median (range)
  Tmax: 0.55 h
[1]; human, plasma, oral, 20 mg, 20 mg QD, cycle 1 day 15, n 11, mean ± SD
  Vd/F: 31.1 ± 10.2 L
[1]; human, plasma, oral, 20 mg, t½, 20 mg QD, cycle 1 day 15, n 11, mean ± SD
  half-life: 9.8 ± 2.8 h
[1]; human, plasma, oral, steady‐state geometric mean t½, overall, dose‐independent
  half-life: 9.9 h
[2]; Total, cycle 1 day 15, n 14, mean ± SD (text: mean (range))
  Fe,0-8h (unchanged parsaclisib recovered in urine): 12.1 (5.4–20.4) %
[2]; human, urine, oral
  CL renal: 6.67 mL/min
[3]; 5 of 17 patients, all during first 8 weeks
  treatment‐emergent new or worsening decreased neutrophils to grade 3 or 4: 29.4%
[3]; [14]
  Alanine aminotransferase (increased): 7 (41.2) n (%)
  Albumin (decreased): 9 (52.9) n (%)
  Alkaline phosphatase (increased): 7 (41.2) n (%)
  Aspartate aminotransferase (increased): 7 (41.2) n (%)
  Calcium (decreased): 8 (47.1) n (%)
  Creatinine (increased): 17 (100.0) n (%)
  Leukocytes (decreased): 9 (52.9) n (%)
  Neutrophils (decreased): 12 (70.6) n (%)
  Platelets (decreased): 7 (41.2) n (%)
  Potassium (increased): 5 (29.4) n (%)
  Sodium (decreased): 5 (29.4) n (%)
[3]; [15]
  Alanine aminotransferase (increased): 0 (0.0) n (%)
  Albumin (decreased): 0 (0.0) n (%)
  Alkaline phosphatase (increased): 0 (0.0) n (%)
  Aspartate aminotransferase (increased): 0 (0.0) n (%)
  Calcium (decreased): 0 (0.0) n (%)
  Creatinine (increased): 0 (0.0) n (%)
  Leukocytes (decreased): 0 (0.0) n (%)
  Neutrophils (decreased): 4 (23.5) n (%)
  Platelets (decreased): 0 (0.0) n (%)
  Potassium (increased): 0 (0.0) n (%)
  Sodium (decreased): 0 (0.0) n (%)
[3]; [16]
  Alanine aminotransferase (increased): 0 (0.0) n (%)
  Albumin (decreased): 0 (0.0) n (%)
  Alkaline phosphatase (increased): 0 (0.0) n (%)
  Aspartate aminotransferase (increased): 0 (0.0) n (%)
  Calcium (decreased): 0 (0.0) n (%)
  Creatinine (increased): 0 (0.0) n (%)
  Leukocytes (decreased): 0 (0.0) n (%)
  Neutrophils (decreased): 1 (5.9) n (%)
  Platelets (decreased): 0 (0.0) n (%)
  Potassium (increased): 0 (0.0) n (%)
  Sodium (decreased): 0 (0.0) n (%)
[3]; [17]
  shifts to increased ALT, grade 1: 5 patients
  shifts to increased ALT, grade 2: 2 patients
  shifts to increased AST, grade 1: 7 patients
[3]; human, in vivo
  treatment‐emergent elevations of ALT or AST to grade 3 or 4: No treatment‐emergent worsening in aminotransferase elevations to grade 3 or 4; also recorded: no treatment‐emergent elevations of ALT or AST to grade 3 or 4
[3]; shifts to grade 1 or 2
  elevation in ALT: 41.2%
  elevation in AST: 41.2%
[4]; 20 mg QD for 8 weeks followed by 20 mg QW
  MTD: not considered to have exceeded the MTD; also recorded: the criteria for MTD was not exceeded
[4]; 20‐mg dose level, QD schedule
  DLTs during dose expansion: grade 3 febrile neutropenia on day 28 and grade 4 neutropenia on day 14 (each in 1 patient); also recorded: two DLTs occurred in one patient each
[4]; dose‐escalation phase, 10‐mg (n = 3) or 20‐mg (n = 3) dose level
  DLTs during the 28‐day DLT observation period: No DLTs
[5]; 10 mg QD + 10 mg QW (n = 3)
  Patients with dose interruption: 2 (66.7) n (%)
  Patients with dose reduction: 1 (33.3) n (%)
[5]; 20 mg QD + 20 mg QW (n = 14)
  Patients with dose interruption: 8 (57.1) n (%)
  Patients with dose reduction: 4 (28.6) n (%)
[5]; 2 of 17 patients (varicella zoster infection, pyrexia)
  patients who discontinued treatment due to AEs / TEAEs: 11.8%
[5]; 5 of 17 patients
  patients requiring a dose reduction: 29.4%
[5]; 6 of 17 patients
  patients remaining on study treatment at data cut‐off: 35.3%
[5]; 10 of 17 patients
  patients requiring a dose interruption during the treatment period: 58.8%
[5]; Total (N = 17)
  Patients with dose interruption: 10 (58.8) n (%)
  Patients with dose reduction: 5 (29.4) n (%)
[6]; FL (n = 9)
  BOR, CMR/CR: 2 (22.2) n (%)
  BOR, NMR/SD: 0 (0.0) n (%)
  BOR, PMD/PD: 0 (0.0) n (%)
  BOR, PMR/PR: 7 (77.8) n (%)
  Objective response: 9 (100.0) n (%)
[6]; FL (n = 9), no postbaseline response data available
  BOR, Not assessed: 0 (0.0) n (%)
[6]; FL, 2 of 9 patients
  complete response: 22.2%
[6]; FL, 9 of 9 patients
  ORR: 100%
[6]; nine responders with FL
  observed PFS: 1.9–17.5 months
[7]; DLBCL (n = 6)
  BOR, CMR/CR: 0 (0.0) n (%)
  BOR, NMR/SD: 1 (16.7) n (%)
  BOR, PMD/PD: 3 (50.0) n (%)
  BOR, PMR/PR: 1 (16.7) n (%)
  Objective response: 1 (16.7) n (%)
[7]; DLBCL (n = 6), no postbaseline response data available
  BOR, Not assessed: 1 (16.7) n (%)
[7]; DLBCL, 1 of 6 patients (partial response)
  ORR: 16.7%
[7]; one responder with DLBCL
  observed PFS: 13.8 months
  observed response duration: 12.2 months
[8]; MZL (n = 2)
  BOR, CMR/CR: 0 (0.0) n (%)
  BOR, NMR/SD: 0 (0.0) n (%)
  BOR, PMD/PD: 0 (0.0) n (%)
  BOR, PMR/PR: 2 (100) n (%)
  Objective response: 2 (100.0) n (%)
[8]; MZL (n = 2), no postbaseline response data available
  BOR, Not assessed: 0 (0.0) n (%)
[8]; MZL, 2 of 2 patients
  ORR: 100%
[8]; [18]
  observed PFS: 16.7 months and 22.0 months
  observed response duration: 14.8 months and 16.8 months
[9]; 10 mg or 20 mg QW, weeks 12 and 24
  parsaclisib‐responsive proteins after transition to QW dosing: reverted partially or completely to baseline expression levels
[9]; FL and MZL (n = 11), approximately 1000 proteins analysed
  plasma proteins significantly changed following 4 weeks or 8 weeks of QD parsaclisib dosing: 23 plasma proteins
[10]
  IC90: 40 nM
[11]; previous studies, patients with FL or MZL
  decreases in neutrophil count to grade 3 or 4: 13–14%
[11]; [19]
  ALT elevation: 13–26%
  AST elevation: 17–23%
[11]; primarily Western populations
  cough (TEAE): 17–22%
  nausea (TEAE): 14–26%
  pyrexia (TEAE): 13–17%
  rash (TEAE): 14–22%
[11]; prior studies, primarily Western populations
  diarrhea (TEAE): 20–44%
